Source: ChEMBL document CHEMBL1123250, “Chloroalanyl antibiotic peptides: antagonism of their antimicrobial effects by L-alanine and L-alanyl peptides in gram-negative bacteria” (1986)
Values after ≈ are worked out from the molar mass of the structure shown.

How the values were obtained:
Escherichia coli [1] = experiment: Compound was tested for antibacterial activity against Escherichia coli; format: functional
Outline: (§1)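 Agar dilution MIC on defined peptide susceptibility agar. Inoculum made by growing overnight in liquid peptide susceptibility medium, then diluting to about 1 × 10^7 cfu/mL. Applied by Steers replicator to plates carrying serial 2-fold peptide dilutions. Incubated overnight at 37 °C. MIC = lowest concentration allowing growth of fewer than 10 colonies after 16-18 h.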

Proteus mirabilis = experiment: Compound was tested for antibacterial activity against Proteus mirabilis; format: functional; outline: as §1
Shigella flexneri = experiment: Compound was tested for antibacterial activity against Shigella flexneri; format: functional; outline: as §1
Streptococcus agalactiae = experiment: Compound was tested for antibacterial activity against Streptococcus agalactiae; format: functional
Outline: (§2)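 Inoculum made from colonies grown overnight on chocolate or blood agar, resuspended in liquid medium to 10' cfu/mL. Applied by Steers replicator to serial 2-fold peptide dilutions. Incubated overnight at 37 °C under 7% CO2. MIC = lowest concentration giving fewer than 10 colonies at 16-18 h.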

Staphylococcus aureus = experiment: Compound was tested for antibacterial activity against Staphylococcus aureus; format: functional; outline: as §1
Streptococcus pyogenes = experiment: Compound was tested for antibacterial activity against Streptococcus pyogenes; format: functional; outline: as §2
[2] = tested on: Staphylococcus epidermidis; experiment: Compound was tested for antibacterial activity against Staphylococcus epidermidis; format: functional; outline: as §1
Enterococcus faecalis = experiment: Compound was tested for antibacterial activity against Streptococcus faecalis; format: functional; outline: as §1
Haemophilus influenzae = experiment: Compound was tested for antibacterial activity against Hemophilus influenzae; format: functional; outline: as §2
Enterobacter cloacae = experiment: Compound was tested for antibacterial activity against Enterobacter cloacae; format: functional; outline: as §1
Morganella morganii = experiment: Compound was tested for antibacterial activity against Morganella morganii; format: functional; outline: as §1
[3] = target: Alanine racemase, biosynthetic (Escherichia coli K-12) (UniProt P0A6B4); experiment: Compound was tested for enzyme activity against alanine racemase; per mg of protein
Alanine racemase, biosynthetic (Escherichia coli K-12), sequence (P0A6B4 whole entry): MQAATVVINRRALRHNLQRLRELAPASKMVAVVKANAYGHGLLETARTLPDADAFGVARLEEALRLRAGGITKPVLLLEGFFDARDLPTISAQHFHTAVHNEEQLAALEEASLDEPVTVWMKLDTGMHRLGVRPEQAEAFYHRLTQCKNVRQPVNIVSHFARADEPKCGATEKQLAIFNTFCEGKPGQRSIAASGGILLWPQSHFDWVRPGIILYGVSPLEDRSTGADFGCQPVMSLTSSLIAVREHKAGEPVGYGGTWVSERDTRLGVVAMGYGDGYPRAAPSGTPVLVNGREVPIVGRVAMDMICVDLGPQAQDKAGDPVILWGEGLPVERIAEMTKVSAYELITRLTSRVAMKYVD
Outline: (§3)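 E. coli JSR-0 grown at 37 °C in Davis-Mingioli medium with Met/Pro (50 µg/mL) and Leu/Ile/Val (100 µg/mL). Some cultures had 5% sucrose or 500 µg/mL L-Ala. Agent added at ~100 Klett units; cells harvested after 30 min, washed and sonicated. Racemase read D→L in the supernatant, coupled to L-alanine dehydrogenase (NADH, 340 nm): 10 mM D-Ala, 5 mM NAD+, CHES pH 9.0, 37 °C.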

Escherichia coli [4] = experiment: Compound was tested for enzyme activity against transaminase B; per mg of protein
Outline: (§4)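 Homogenates of E. coli JSR-0 taken 30 min after agent addition at ~100 Klett units (Davis-Mingioli medium with Met/Pro, Leu/Ile/Val, and in some cultures sucrose or L-Ala). Valine→α-ketoisovalerate transamination read in Tris-HCl pH 7.8 with pyridoxal phosphate and α-ketoglutarate at 37 °C. Timed aliquots derivatized with 2,4-dinitrophenylhydrazine; hydrazone read at 430 nm against a standard curve.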

[5] = target: Alanine racemase, biosynthetic (Escherichia coli K-12) (UniProt P0A6B4); experiment: Compound was tested for enzyme activity against alanine racemase; per mg protein; outline: as §3
Escherichia coli [6] = experiment: Compound was tested for enzyme activity against transaminase B; per mg protein; outline: as §4

Compound	MIC (Escherichia coli [1])	MIC (Proteus mirabilis)	MIC (Shigella flexneri)	MIC (Streptococcus agalactiae)	MIC (Staphylococcus aureus)	MIC (Streptococcus pyogenes)	MIC [2]	MIC (Enterococcus faecalis)	MIC (Haemophilus influenzae)	MIC (Enterobacter cloacae)	MIC (Morganella morganii)	specific activity [3]	specific activity (Escherichia coli [4])	specific activity [5]	specific activity (Escherichia coli [6])
NC(=O)CC[C@H](N)C(=O)N[C@@H](CCl)C(=O)O	1.56 µg/mL (≈ 6.2 µM)	> 100 µg/mL	> 100 µg/mL	0.78 µg/mL (≈ 3.1 µM)	0.05 µg/mL (≈ 0.199 µM)	< 0.1 µg/mL	0.05 µg/mL (≈ 0.199 µM)	0.78 µg/mL (≈ 3.1 µM)	> 100 µg/mL						
NCCC(=O)N[C@@H](CCl)C(=O)O	> 100 µg/mL	> 100 µg/mL	> 100 µg/mL	> 100 µg/mL	0.78 µg/mL (≈ 4.01 µM)		6.25 µg/mL (≈ 32.1 µM)	> 100 µg/mL	> 100 µg/mL						
CSCC[C@H](N)C(=O)N[C@@H](C)C(=O)N[C@@H](CCl)C(=O)O	> 100 µg/mL	> 100 µg/mL	> 100 µg/mL	< 0.1 µg/mL	0.05 µg/mL (≈ 0.153 µM)	25 µg/mL (≈ 76.7 µM)	0.025 µg/mL (≈ 0.0767 µM)	6.25 µg/mL (≈ 19.2 µM)	> 100 µg/mL	> 100 µg/mL	> 100 µg/mL				
CCCC[C@H](N)C(=O)N[C@@H](CCl)C(=O)O	3.12 µg/mL (≈ 13.2 µM)	> 100 µg/mL	3.12 µg/mL (≈ 13.2 µM)	< 0.1 µg/mL	0.0125 µg/mL (≈ 0.0528 µM)	25 µg/mL (≈ 106 µM)	0.0125 µg/mL (≈ 0.0528 µM)	3.12 µg/mL (≈ 13.2 µM)	25 µg/mL (≈ 106 µM)	6.25 µg/mL (≈ 26.4 µM)	> 100 µg/mL				
CC(C)C[C@H](N)C(=O)N[C@@H](CCl)C(=O)O	3.12 µg/mL (≈ 13.2 µM)	25 µg/mL (≈ 106 µM)	50 µg/mL (≈ 211 µM)	1.56 µg/mL (≈ 6.59 µM)	0.025 µg/mL (≈ 0.106 µM)	< 0.1 µg/mL	0.0125 µg/mL (≈ 0.0528 µM)	< 0.1 µg/mL	6.25 µg/mL (≈ 26.4 µM)						
NCC(=O)N[C@@H](CCl)C(=O)O	3.12 µg/mL (≈ 17.3 µM)	> 100 µg/mL	1.56 µg/mL (≈ 8.64 µM)	0.39 µg/mL (≈ 2.16 µM)	0.025 µg/mL (≈ 0.138 µM)	0.05 µg/mL (≈ 0.277 µM)	0.05 µg/mL (≈ 0.277 µM)	> 100 µg/mL	0.2 µg/mL (≈ 1.11 µM)	1.56 µg/mL (≈ 8.64 µM)	> 100 µg/mL				
O=C(O)[C@H](CCl)NC(=O)[C@@H]1CCCN1	6.25 µg/mL (≈ 28.3 µM)	> 100 µg/mL	> 100 µg/mL	12.5 µg/mL (≈ 56.6 µM)	0.39 µg/mL (≈ 1.77 µM)	6.25 µg/mL (≈ 28.3 µM)	1.56 µg/mL (≈ 7.07 µM)	< 0.1 µg/mL	25 µg/mL (≈ 113 µM)						
N[C@@H](CCl)C(=O)N[C@@H](CCl)C(=O)N[C@@H](CCl)C(=O)O	25 µg/mL (≈ 74.7 µM)		6.25 µg/mL (≈ 18.7 µM)	0.78 µg/mL (≈ 2.33 µM)	0.2 µg/mL (≈ 0.598 µM)	0.39 µg/mL (≈ 1.17 µM)	0.1 µg/mL (≈ 0.299 µM)	< 0.1 µg/mL	6.25 µg/mL (≈ 18.7 µM)						
CCC[C@H](N)C(=O)N[C@@H](CCl)C(=O)O					0.25 µg/mL (≈ 1.12 µM)										
CSCC[C@H](N)C(=O)N[C@@H](CCl)C(=O)N[C@@H](CCl)C(=O)O	1.56 µg/mL (≈ 4.33 µM)	> 100 µg/mL	12.5 µg/mL (≈ 34.7 µM)	< 0.1 µg/mL	0.025 µg/mL (≈ 0.0694 µM)	6.25 µg/mL (≈ 17.3 µM)	0.0125 µg/mL (≈ 0.0347 µM)	0.05 µg/mL (≈ 0.139 µM)	0.39 µg/mL (≈ 1.08 µM)	> 100 µg/mL	> 100 µg/mL				
C[C@H](N)C(=O)N[C@@H](C)C(=O)N[C@@H](CCl)C(=O)O	> 100 µg/mL		> 100 µg/mL	12.5 µg/mL (≈ 47 µM)	0.025 µg/mL (≈ 0.0941 µM)	0.2 µg/mL (≈ 0.753 µM)	0.025 µg/mL (≈ 0.0941 µM)	> 100 µg/mL	> 100 µg/mL						
CN[C@@H](C)C(=O)N[C@@H](CCl)C(=O)O	6.25 µg/mL (≈ 30 µM)	> 100 µg/mL	100 µg/mL (≈ 479 µM)	6.25 µg/mL (≈ 30 µM)	0.39 µg/mL (≈ 1.87 µM)		3.12 µg/mL (≈ 15 µM)	100 µg/mL (≈ 479 µM)	12.5 µg/mL (≈ 59.9 µM)						
CC[C@H](C)[C@H](N)C(=O)N[C@@H](CCl)C(=O)O	3.12 µg/mL (≈ 13.2 µM)	12.5 µg/mL (≈ 52.8 µM)	25 µg/mL (≈ 106 µM)	3.12 µg/mL (≈ 13.2 µM)	0.025 µg/mL (≈ 0.106 µM)	< 0.1 µg/mL	0.05 µg/mL (≈ 0.211 µM)	< 0.1 µg/mL	6.25 µg/mL (≈ 26.4 µM)						
N[C@@H](Cc1ccccc1)C(=O)N[C@@H](CCl)C(=O)O	25 µg/mL (≈ 92.3 µM)	100 µg/mL (≈ 369 µM)	100 µg/mL (≈ 369 µM)	6.25 µg/mL (≈ 23.1 µM)	0.05 µg/mL (≈ 0.185 µM)	< 0.1 µg/mL	0.05 µg/mL (≈ 0.185 µM)	0.39 µg/mL (≈ 1.44 µM)	12.5 µg/mL (≈ 46.2 µM)						
C[C@H](N)C(=O)N[C@@H](CCl)C(=O)O							0.0125 µg/mL (≈ 0.0642 µM)					0.0117 µmol/min/mg	0 µmol/min/mg		
CC[C@H](N)C(=O)N[C@@H](CCl)C(=O)O	1.56 µg/mL (≈ 7.48 µM)	> 100 µg/mL	1.56 µg/mL (≈ 7.48 µM)	< 0.1 µg/mL	0.025 µg/mL (≈ 0.12 µM)	12.5 µg/mL (≈ 59.9 µM)	0.025 µg/mL (≈ 0.12 µM)	6.25 µg/mL (≈ 30 µM)	< 0.1 µg/mL	25 µg/mL (≈ 120 µM)	50 µg/mL (≈ 240 µM)				
O=C(N[C@H](CO)[C@H](O)c1ccc([N+](=O)[O-])cc1)C(Cl)Cl														0.0176 µmol/min/mg	0.0541 µmol/min/mg
CC(C)[C@H](N)C(=O)N[C@@H](C)C(=O)N[C@@H](CCl)C(=O)O	> 100 µg/mL		> 100 µg/mL	3.12 µg/mL (≈ 10.6 µM)	0.05 µg/mL (≈ 0.17 µM)	0.1 µg/mL (≈ 0.34 µM)	0.025 µg/mL (≈ 0.0851 µM)	> 100 µg/mL	> 100 µg/mL						
CC(C)[C@H](N)C(=O)N[C@@H](CCl)C(=O)O	1.56 µg/mL (≈ 7.01 µM)	100 µg/mL (≈ 449 µM)	> 100 µg/mL	1.56 µg/mL (≈ 7.01 µM)	0.025 µg/mL (≈ 0.112 µM)	< 0.1 µg/mL	< 0.0125 µg/mL	< 0.1 µg/mL	12.5 µg/mL (≈ 56.1 µM)						
CSCC[C@H](N)C(=O)N[C@@H](CCl)C(=O)O		50 µg/mL (≈ 196 µM)				1.56 µg/mL (≈ 6.12 µM)					50 µg/mL (≈ 196 µM)				
